Experimental data from ChEMBL document CHEMBL4765234 (J Med Chem, 2016).
Values after ≈ are worked out from the molar mass of the structure shown. Active and inactive are the calls of the source. The rule behind the calls is not given here.

Experiments:
[1] = molecular target: T1, Free fatty acid receptor 1 (Homo sapiens, UniProt O14842); test: Displacement of [3H]-TAK-875 from human recombinant full-length GPR40 expressed in human HEK293 cell membrane incubated for 2 hrs by solid scintillation counting method; format: cell membranes; settings: for Activity: filed as agonist
[2] = molecular target: T1, Free fatty acid receptor 1; test: Agonist activity at human recombinant full length GPR40 overexpressed in human HEK293 cells assessed as increase in intracellular calcium level measured over 3 mins by calcium 4 dye based FLIPR assay relative to 100 uM linoleic acid; format: functional, cell-based; settings: filed as agonist
How it was run: (§1)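 HEK293 cells overexpressing hGPR40 (25K/well) were cultured overnight in DMEM/F12 with 0.2% FBS and geneticin. Compound was tested at 40 μM–0.1 nM final (20-point, 1% DMSO), and FLIPR fluorescence was read over 3 min.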

[3] = molecular target: T1, Free fatty acid receptor 1; test: Agonist activity at human recombinant full-length Prolink-tagged GPR40 fused with EA-tagged beta-arrestin expressed in human HEK293 cells assessed as induction of beta-arrestin recruitment measured after 90 mins by beta-galactosidase based PathHunter assay relative to control; format: cell-based; settings: filed as agonist
How it was run: (§2)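 PathHunter β-gal complementation. Cells were incubated overnight at 5000/well in medium with 1% heat-inactivated FBS. Compound was added as a 20-point 2-fold series from a top final of 100 μM (1% DMSO) for 90 min at 37 °C, followed by detection reagents and chemiluminescence read after 1 h at rt.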

[4] = molecular target: Free fatty acid receptor 1 (Mus musculus) (UniProt Q76JU9); test: Agonist activity at Prolink-tagged mouse GPR40 fused with EA-tagged beta-arrestin expressed in human U2OS cells assessed as induction of beta-arrestin recruitment measured after 90 mins by beta-galactosidase based PathHunter assay relative to control; format: cell-based; settings: filed as agonist; how it was run: as §2
[5] = molecular target: T1, Free fatty acid receptor 1; test: Agonist activity at human recombinant full length GPR40 overexpressed in human HEK293 cells assessed as increase in inositol phosphate accumulation in presence of terbium cryptate-labeled anti IP1/d2-labelled IP1 measured after 120 mins by HTRF assay; format: functional, cell-based
How it was run: (§3)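 HEK293 hGPR40 cells (20K/well) were cultured overnight, washed, and held in IP1 stimulation buffer. IP-1 was measured by competitive HTRF immunoassay with terbium cryptate anti-IP1 mAb and d2-labelled IP1.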

[6] = molecular target: T1, Free fatty acid receptor 1; test: Agonist activity at human recombinant full length GPR40 overexpressed in human HEK293 cells assessed as increase in inositol phosphate accumulation in presence of terbium cryptate-labeled anti IP1/d2-labelled IP1 measured after 120 mins by HTRF assay relative to AMG837; format: functional, cell-based; settings: filed as agonist; how it was run: as §3
[7] = molecular target: Free fatty acid receptor 1 (Mus musculus) (UniProt Q76JU9); test: Agonist activity at GPR40 in mouse MIN6 cells assessed as induction of glucose-mediated insulin secretion incubated for 2 hrs by ELISA; format: cell-based
How it was run: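 Glucose-dependent insulin secretion in mouse MIN6 cells or rat islet cells, scored as secretion above the glucose-alone level.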

[8] = molecular target: T2, Peroxisome proliferator-activated receptor delta (Homo sapiens) (UniProt Q03181); test: Agonist activity at human Gal4-fused PPARdelta LBD expressed in African green monkey CV1 cells cotransfected with pRL-SV40 plasmid assessed as maximum efficacy measured after 24 hrs by luciferase reporter gene assay relative to control; format: cell-based; settings: CV-1
T2 sequence (whole entry): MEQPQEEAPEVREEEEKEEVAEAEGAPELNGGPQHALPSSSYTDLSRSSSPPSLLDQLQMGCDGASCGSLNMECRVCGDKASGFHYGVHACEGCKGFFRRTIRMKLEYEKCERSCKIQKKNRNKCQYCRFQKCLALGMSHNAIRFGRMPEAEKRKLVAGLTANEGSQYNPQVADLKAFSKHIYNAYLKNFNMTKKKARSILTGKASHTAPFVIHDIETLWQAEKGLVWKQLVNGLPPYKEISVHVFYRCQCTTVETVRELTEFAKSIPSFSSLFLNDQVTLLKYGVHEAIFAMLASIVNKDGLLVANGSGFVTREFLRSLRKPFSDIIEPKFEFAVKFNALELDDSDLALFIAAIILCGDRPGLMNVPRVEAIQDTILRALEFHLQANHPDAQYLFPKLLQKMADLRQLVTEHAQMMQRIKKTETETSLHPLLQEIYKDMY
How it was run: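 CV1 African green monkey kidney cells were cotransfected, in DMEM with 5% charcoal-stripped FBS, with two plasmids: an SV40-driven Gal4 DBD–PPARα or PPARδ LBD hybrid, and a 5×Gal4-element firefly luciferase reporter. Cells were replated at 15000/well for 4 h, then exposed to 0.17 nM–10 μM in half-log steps for 24 h. Luciferase was read, normalized to maximum from 10 μM reference agonist, and fit by a 4-parameter model.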

[9] = Metabolic stability in human liver microsomes assessed as compound hydrolysis incubated for 30 mins by LC-MS/MS analysis; format: ADME, Microsome; settings: read-out: Drug degradation
How it was run: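 Incubated 30 min with mouse or human liver microsomes. Stability reported as % metabolized.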

[10] = Clearance in human liver microsomes by LC-MS/MS analysis; format: ADME, Microsome
[11] = Aqueous solubility of the compound at pH 7.4; format: physicochemical; settings: buffer
Rattus norvegicus [12] = test: Hypoglycemic activity in Zucker fatty diabetes mellitus rat model assessed as increase in insulin levels in plasma at 0.03 to 1 mg/kg, po administered for 21 days and measured at 10 to 60 mins post glucose challenge on day 1 by OGTT; format: functional, organism-based; settings: dose 0.03-1 mg/kg, time 21.0 day
Rattus norvegicus [13] = test: Hypoglycemic activity in Zucker fatty diabetes mellitus rat model assessed as reduction in blood glucose level administered orally for 21 days and measured at 10 to 60 mins post glucose challenge on day 21 by OGTT; format: functional, organism-based; settings: dose 0.03-1 mg/kg, time 21.0 day
Mus musculus = test: Agonist activity at GPR40 in Balb/c mouse assessed as increase in GLP-1 levels in blood at 30 mg/kg, po measured at 15 to 180 mins by ELISA; format: functional, organism-based; settings: filed as agonist, time lower […], time upper 180.0 min
[14] = Dissociation constant, pKa2 of compound by potentiometric method; format: physicochemical
How it was run: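 pKa values measured potentiometrically.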

[15] = molecular target: T1, Free fatty acid receptor 1; test: Agonist activity at human recombinant full length GPR40 overexpressed in human HEK293 cells assessed as increase in intracellular calcium level measured over 3 mins by calcium 4 dye based FLIPR assay; format: functional, cell-based; how it was run: as §1
[16] = molecular target: Free fatty acid receptor 1 (Rattus norvegicus, UniProt Q8K3T4); test: Agonist activity at Prolink-tagged rat GPR40 fused with EA-tagged beta-arrestin expressed in human U2OS cells assessed as induction of beta-arrestin recruitment measured after 90 mins by beta-galactosidase based PathHunter assay; format: cell-based; how it was run: as §2
Free fatty acid receptor 1 (Rattus norvegicus, UniProt Q8K3T4), sequence (Q8K3T4 whole entry, the tested form may be a part): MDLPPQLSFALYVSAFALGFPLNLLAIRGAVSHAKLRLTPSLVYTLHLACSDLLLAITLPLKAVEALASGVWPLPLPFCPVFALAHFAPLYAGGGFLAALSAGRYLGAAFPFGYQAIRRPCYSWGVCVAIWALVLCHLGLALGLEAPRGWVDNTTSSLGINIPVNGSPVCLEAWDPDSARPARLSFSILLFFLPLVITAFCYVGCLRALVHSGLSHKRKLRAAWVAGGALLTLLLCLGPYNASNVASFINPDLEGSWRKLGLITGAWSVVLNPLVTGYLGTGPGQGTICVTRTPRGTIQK

Free fatty acid receptor 1 (Mus musculus), sequence (Q76JU9 whole entry, the tested form may be a part): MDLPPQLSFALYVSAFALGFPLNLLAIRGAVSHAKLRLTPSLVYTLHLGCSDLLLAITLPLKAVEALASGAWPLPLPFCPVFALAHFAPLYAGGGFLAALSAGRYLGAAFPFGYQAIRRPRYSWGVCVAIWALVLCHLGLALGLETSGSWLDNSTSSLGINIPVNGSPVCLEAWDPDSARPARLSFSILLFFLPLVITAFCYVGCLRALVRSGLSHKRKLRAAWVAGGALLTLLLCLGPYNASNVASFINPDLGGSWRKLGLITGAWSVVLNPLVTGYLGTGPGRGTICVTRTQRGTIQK
T1 sequence (O14842 whole entry): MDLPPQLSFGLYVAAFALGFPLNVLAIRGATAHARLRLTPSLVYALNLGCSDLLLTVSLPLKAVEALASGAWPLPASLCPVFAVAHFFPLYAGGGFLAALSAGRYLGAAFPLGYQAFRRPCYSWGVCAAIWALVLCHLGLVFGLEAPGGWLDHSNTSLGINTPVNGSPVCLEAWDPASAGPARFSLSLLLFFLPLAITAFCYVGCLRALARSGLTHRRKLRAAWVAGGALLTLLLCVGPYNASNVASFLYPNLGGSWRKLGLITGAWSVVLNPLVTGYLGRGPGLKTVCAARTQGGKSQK

| SMILES | Activity [1] | Emax [2] [%] | Emax [3] [%] | Emax [4] [%] | EC50 [5] [nM] | Emax [6] [%] | Activity ([7]; filed as agonist) | Emax [8] [%] | metabolised at 0.5 h [9] [%] | CLH [10] [h⁻¹] | solubility [11] [µM] | Activity (Rattus norvegicus [12]) | Activity (Rattus norvegicus [13]) | Activity (Mus musculus) | pKa [14] | Ki [1] [nM] | EC50 [15] [nM] | EC50 [16] [nM] | Activity [7] |
| --- | --- | --- | --- | --- | --- | --- | --- | --- | --- | --- | --- | --- | --- | --- | --- | --- | --- | --- | --- |
| CC#C[C@@H](CC(=O)O)c1ccc(OCc2ccc(CN3CCC4(C=Cc5ccccc54)CC3)cc2)cc1 [LY2881835] | Dose-dependent effect | 62 | 137 | 133 | 1.2 | 162 | Active | 5 | 38 | 0.033 | 61 (≈ 30 µg/mL) | Active | Dose-dependent effect | Active | 8.1 |  |  |  |  |
| O=C(O)C[C@@H](c1ccc(OCc2ccc3nc(-c4ccccc4)nn3c2)cc1)c1ccon1 |  | 54 | 141 | 98 | 68 | 124 |  |  |  |  |  |  |  |  |  | 79 | 14 | 14000 | inactive |
| CC#C[C@@H](CC(=O)O)c1ccc(OCc2ccc(CN3CCCc4cccc(OC)c43)s2)cc1 | Dose-dependent effect |  | 139 | 137 |  |  |  | 1 | 24 | 0.0048 | > 100 | Active | Dose-dependent effect | Active | 6 |  |  | 3 |  |
| CC#C[C@@H](CC(=O)O)c1ccc(OCc2ccc(CN3CCC4(CC3)CN(C)c3ccccc34)cc2)cc1 |  | 47 | 134 | 131 | 12 | 268 | Active |  |  |  |  |  |  |  | 8.3 | 11 | 55 | 5.5 |  |
| CC#C[C@@H](CC(=O)O)c1ccc(OCc2ccc(CN3CCC4(C=Cc5ccccc54)CC3)s2)cc1 |  | 50 | 116 | 119 | 0.6 | 145 | Active |  |  |  |  |  |  |  | 7.4 | 4.8 | 12 | 0.93 |  |
| CC#C[C@@H](CC(=O)O)c1ccc(OCc2ccc(CN3CCC4(CCc5ccccc54)CC3)cc2)cc1 |  | 46 | 137 | 135 | 6.2 | 249 | Active |  |  |  |  |  |  |  | 8.6 | 4.6 | 19 | 1.3 |  |
| CC#C[C@@H](CC(=O)O)c1ccc(OCc2ccc(CN3CCC4(CCc5ccccc54)CC3)s2)cc1 | Dose-dependent effect | 50 | 121 | 126 | 6.1 | 132 | Active | 2 | 44 | 0.109 | 89 (≈ 44.5 µg/mL) | Active | Dose-dependent effect | Active | 7.9 | 8.2 | 8 | 1.7 |  |
| O=C(O)CCc1ccc(OCc2ccc(CN3CCC4(C=Cc5ccccc54)CC3)cc2)cc1F |  | 80 | 144 | 127 | 39 | 282 |  |  |  |  |  |  |  |  | 7.7 | 68 | 180 | 160 | inactive |
